Screens from PubChem.
MC4R ag barr – activates human MC4R beta-arrestin recruitment; P32245; U2OS MC4R beta-arrestin complementation, luminescence; percent of melanotan II response, DMSO zero; activation, % at 8.9 µM; 0.98% of 360,000 active; AID 540308;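 active means activation above a per-plate cutoff, the mean activation of sample wells on that plate plus 3 SD, cut at about 8% in these data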
Target sequence (P32245 whole entry, looked up): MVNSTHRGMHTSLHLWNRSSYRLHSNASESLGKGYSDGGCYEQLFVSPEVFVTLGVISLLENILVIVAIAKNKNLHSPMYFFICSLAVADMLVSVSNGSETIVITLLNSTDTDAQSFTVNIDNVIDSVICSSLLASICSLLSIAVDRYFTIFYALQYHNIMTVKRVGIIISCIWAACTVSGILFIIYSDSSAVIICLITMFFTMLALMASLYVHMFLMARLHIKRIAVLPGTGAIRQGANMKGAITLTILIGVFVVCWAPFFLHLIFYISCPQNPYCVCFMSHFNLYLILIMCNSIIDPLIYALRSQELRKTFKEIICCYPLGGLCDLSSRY
Granule exo inh – lytic granule exocytosis inhibition; TALL-104 LAMP-1 surface exposure, flow cytometry; cells stimulated with thapsigargin and PMA; inhibition, % at 10 µM; 0.66% of 360,000 active;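 active means inhibition above about 55%, limit read from the data; inconclusive means no clear call, values can overlap the other calls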
Myeloid diff MLP – myeloid differentiation induction; ER-HoxA9 myeloid progenitors, lysozyme-GFP differentiation, flow cytometry; calls only at 10 µM; 1% of 360,000 active; AID 624256;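 active means normalized GFP-positive differentiation at or above the plate's own cutoff, the solvent-only control mean plus 3 SD; inconclusive means no clear call, values can overlap the other calls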;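 further: cells exposed to compound for four days before flow analysis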
EBI2 antag – EBI2 (human) antagonism. inhibition, % at 5 µM. EBI2 beta-arrestin recruitment, luminescence, 7a,25-OHC stimulated. 0.81% of 360,000 active; in the data active means inhibition above about 38%;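 further: enzyme fragment complementation signal reports receptor beta-arrestin coupling in cells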
MC4R antag cAMP – human MC4R antagonism in cAMP assay; inhibition, % at 6.5 µM; AID 540295; P32245; MC4R-expressing cells, MTII-stimulated cAMP, LANCE TR-FRET; 0.48% of 360,000 active;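 active means inhibition above its plate's cutoff, the mean of tested wells on that plate plus 3 SD, cut at about 29% in these data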
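Material: human MC4R-expressing U2OS cells. Probe or stimulus: Melanotan II challenge. Dosing: 6.5 µM single dose. Times: 30-min compound, 1-h challenge, 1-h detection, room temperature. Technique: TR-FRET with Eu-cAMP and labeled anti-cAMP, 671 nm. Replication: singlicate.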
Granule exo CP1 – blocks lytic granule exocytosis; shares compounds with Granule exo inh; TALL-104 cells, LAMP-1 externalization, flow cytometry; stimulated with PMA plus thapsigargin; inhibition, % at 10 µM; 11% of 1,500 active; in the data active means inhibition above about 60%
A number is an active result; n = inactive; u = inconclusive; x = not tested or not shown; + = active, no number. An excerpt weighted towards active compounds, which were near 3.7% of everything screened.

SMILES	MC4R ag barr	Granule exo inh	Myeloid diff MLP	EBI2 antag	MC4R antag cAMP	Granule exo CP1
O=C(c1cc(S(=O)(=O)N2CCOCC2)c(Cl)cc1Cl)N1CCN(S(=O)(=O)c2cccc(F)c2)CC1	n	56	n	n	n	n
CCOc1ccc2[nH]c3nc(SCC(=O)OC(C)C)nnc3c2c1	n	n	n	n	n	x
COc1ccc2c(ccc[n+]2CC(=O)c2ccc(C)cc2)c1	n	n	n	n	n	x
Cc1ccc(NC(=S)NCc2ccc(Cl)cc2)c(OC(F)F)c1	n	n	n	n	n	x
COc1ccccc1Nc1nc(NCc2ccco2)c2ccccc2n1	n	99	n	n	n	n
CCOC(=O)c1cccc(S(=O)(=O)N2CCOCC2)c1	n	n	n	n	n	x
Clc1nc(CN2CCCCC2)nc2sc3c(c12)CCCC3	n	98	n	n	n	n
COc1cc(OC)cc(C(=O)NCCNc2nc3cc(C)cc(C)c3cc2C#N)c1	n	61	n	n	n	n
Cc1ccc(N(C(=O)CNC(=O)c2ccco2)C(C(=O)NCC2CCCO2)c2ccccc2)c(C)c1 (stereo not given)	n	n	n	n	n	x
Cc1cc(Br)cn2c(Cc3cccc(Cl)c3)c(-c3ccco3)nc12	x	56	n	n	x	n
CN(Cc1ccccc1O)CC1CCCN(CCc2ccc(Cl)cc2)C1 (stereo not given)	n	69	n	n	n	n
Cn1c(Oc2cccnc2CN2CCCC2)nc2cc(-c3cccc(C(F)(F)F)c3)sc2c1=O	n	u	n	n	n	x
CN1CCN(C(=O)OCCOCCOC(=O)N2CCN(C)CC2)CC1	n	60.2	n	n	n	n
COC(=O)c1ccccc1S(=O)(=O)N1CCC(C(=O)OCC(=O)NCC(F)(F)F)CC1	n	95.5	n	n	n	n
O=C1NC[C@@H](CCCCN2C[C@H](Cc3ccccc3)N(CC3CCCCC3)C(=O)C2=O)N(CCc2ccccc2)C1=O	x	n	n	n	x	x
Cn1c(=O)c(NC2CCCCC2)c2c3c(cccc31)C(=O)c1ccccc1-2	n	90	+	n	n	101
Cc1cccc(NC(=O)c2nc[nH]c2C(=O)NCCCNC(=O)c2[nH]cnc2C(=O)Nc2cccc(C)c2)c1	n	n	n	n	n	x
CCOc1cc(N2CCOCC2)c(OCC)cc1NC(=O)COc1ncnc2ccccc12	n	n	n	n	n	x
CN1CCN(C(=O)/C(=C/c2cccs2)NC(=O)c2ccco2)CC1	n	n	n	n	n	x
CN(Cc1ccc(C#CCCO)cc1)CC1CCCN(CCc2ccc(Cl)cc2)C1 (stereo not given)	n	70	n	n	n	n
O=S(=O)(c1ccc(SCCO)nc1)N1CCOCC1	n	59.8	n	n	n	n
CC(=O)Nc1ccc2sn(-c3ccccc3)c(=O)c2c1	n	59.8	n	n	n	93.9
COc1cc(C(=O)N(C)C2CCCCC2)cc(OC)c1OC	n	n	n	n	n	x
CCOC(=O)c1c(CSc2ccccc2)n(C)c2cc(Br)c(O)c(CN(C)C)c12	n	73	n	n	n	107
CCOC(=O)C1(C)CCCN(C(=O)c2cccc(OC(F)(F)F)c2)C1 (stereo not given)	n	n	n	n	n	x
SMILES	MC4R ag barr	Granule exo inh	Myeloid diff MLP	EBI2 antag	MC4R antag cAMP	Granule exo CP1
CCCCOc1ccc(/C=N/NC(=S)Nc2cccc(C)c2C)cc1	n	n	n	n	n	x
COc1ccc(CCNC(=O)c2cc3c(=O)n4cccc(C)c4nc3n(CC3CCCO3)c2=N)cc1 (stereo not given)	n	62.0	n	n	n	n
COc1cc(-c2cnc3c(NC=O)cc(-c4cccnc4)cn23)cc(OC)c1OC	n	n	u	n	n	x
NC(=O)c1ccc(NC(=O)COC(=O)C2(c3cccc(F)c3)CCCC2)cc1	n	n	n	n	n	x
CN(c1ccc(OCc2ccc([N+](=O)[O-])cc2)cc1)S(=O)(=O)c1ccccc1	n	61.4	n	n	n	n
CCOC(=O)c1c(C)n(C)c2ccc(O)c(CN3CCCCC3)c12	n	n	n	n	n	x
CCOc1ccc(N(CC(=O)NCCSc2ccccn2)S(=O)(=O)c2ccc(Cl)cc2)cc1	n	56.9	n	n	n	n
Cc1cc(CNCCN(C)C)c(C)n1-c1cc(S(=O)(=O)N2CCOCC2)ccc1N1CCCC1	n	n	n	n	n	x
O=C1CC(=O)N(CCNc2ncc(C(F)(F)F)cc2Cl)C(=O)N1	n	n	n	n	n	x
CCN(C(=O)c1cc(S(=O)(=O)N2CCc3ccccc32)cn1C)c1ccccc1	n	n	n	n	n	x
COCCCNC(=S)N1CCN(c2nc(C)nc3sc4c(c23)CCCC4)CC1	n	66	n	n	n	n
CCOC(=O)c1c(NC(=O)CSc2nnnn2-c2ccccc2OCC)sc2c1CC(C)(C)NC2(C)C	n	65.0	n	n	n	62.7
CCCCC1CC2=C(C(=O)OC(C)(C)O2)C(c2ccc(Cl)cc2)O1 (stereo not given)	x	n	n	n	x	x
C=CCNc1nc(C)c(CNc2c(C)cc(C)cc2C)nc1C#N	n	n	n	n	n	x
OCCc1ccc(NCCc2cccs2)cc1	x	n	n	n	x	x
CC1=C(C)CS(=O)N(S(=O)(=O)c2ccc(Cl)cc2)C1 (stereo not given)	n	64.4	x	n	n	93.8
O=C(NCC1CC1(Cl)Cl)Nc1ccc(Cl)c(Cl)c1 (stereo not given)	n	89.6	n	n	n	n
COc1ccc(C(=O)NCC2(c3ccccc3)CCCC2)c(OC)c1	n	88	n	n	n	n
O=C(NCCCN1CCOCC1)c1ccc(/C=C2\Oc3ccccc3N(Cc3ccccc3F)C2=O)cc1	8.9	62.9	n	n	n	n
CCOc1cc(CNCCc2ccc(S(N)(=O)=O)cc2)ccc1OCc1ccccc1	n	n	n	n	n	x
Oc1ccccc1Nc1nc(NCc2ccccc2)c2ccccc2n1	n	68	n	n	n	66
Cc1ccc(-c2nn(-c3ccccc3)cc2C=C2SC(=S)N(CCS(=O)(=O)O)C2=O)cc1	n	n	n	n	n	x
CCOC(=O)c1c(NC(=O)COc2ccccc2OCC)sc2c1CC(C)(C)NC2(C)C	n	67.5	x	n	n	100.4
CCOc1ccccc1C(=O)Nc1ccc(C(=O)c2ccccc2)cc1	n	60.3	n	n	n	n
C[C@@H]1CN([C@H](C)CO)C(=O)c2c(c3ccccc3n2C)-c2ccccc2CO[C@H]1CN(C)Cc1ccc(Oc2ccccc2)cc1	n	56	x	n	n	n
COc1ccc(N(CC(=O)NCCC2=CCCCC2)S(=O)(=O)c2ccccc2)cc1	n	62.3	n	n	n	n
O=C(c1cc2ccccc2o1)N(C1CC1)C1(C(=O)Nc2ccccc2)CCCC1	n	n	n	n	n	x
Cc1ccsc1CN(C)CC(=O)Nc1ccc([N+](=O)[O-])cc1Cl	n	98.6	n	n	n	n
COc1ccc(C(=O)CSc2cc(C)nc(SCC(=O)c3ccc(C)cc3)n2)cc1	n	56	n	n	n	n
